Laboratory results from ChEMBL document CHEMBL1156469 (2007).
The source made the active and inactive calls. The calls are words filed in the database; no cut-off is given here.

Key:
[1] = target: Forkhead box protein O3 (Homo sapiens) (UniProt O43524); test: Inhibition of IGF-induced FOXO3a phosphorylation at Thr32 residue in human MDA-MB-231 cells by Western blot; format: cell-based
Outline: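 MDA-MB-231 breast cancer cells, control or resveratrol-treated, then exposed or not to IGF. Lysates resolved by SDS-PAGE, transferred to nitrocellulose, probed with specific primary and secondary antibodies, and detected by ECL. Membranes stripped and reprobed where indicated.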

Osteoblast [2] = test: Increase in osteopontin mRNA levels in rat primary osteoblast cells at 1 uM after 72 hrs by RT-PCR; format: functional, cell-based
Outline: (§1)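 Cells treated with 1 μm for 72 h; osteocalcin and osteopontin mRNA by RT-PCR, 30 cycles (95/52/72 °C, 1 min each), ethidium bromide–stained agarose gels; repeated at least twice from at least two cDNA preparations.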

Rattus norvegicus [3] = test: Increase in bone mineral density in ovariectomized Wistar rat dosed orally after 10 weeks; format: functional, organism-based
Outline: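 Female Wistar rats sham-operated or ovariectomized, fed compound orally every 2 days at indicated doses; femur/tibia BMD by DEXA under ketamine (87 mg/kg)/xylazine (13 mg/kg) anesthesia and serum ALP measured 10 weeks after surgery; n = 8/group, means ± S.D.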

MG-63 [4] = test: Increase in osteopontin levels in human MG63 cells at 1 uM after 72 hrs by ELISA; format: functional, cell-based
Outline: (§2)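 Cells treated with 1 μm for 72 h; osteocalcin or osteopontin in culture medium by sandwich ELISA, HRP-streptavidin/TMB, 450 nm; percent change versus untreated control.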

Osteoblast [5] = test: Effect on ornithine decarboxylase gene expression in rat primary osteoblast cells assessed as expression ratio of treated to untreated control by microarray analysis; format: functional
Outline: (§3)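 Resveratrol-treated and vehicle-treated primary osteoblasts were profiled on a mouse osteogenesis-focused cDNA array (GEArray Q series) built to track gene expression during osteogenic differentiation. Each gene's signal in treated cells was expressed as a ratio to untreated control.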

[6] = target: Alkaline phosphatase (Rattus norvegicus) (UniProt Q9JKS8); test: Increase in ALP activity in rat primary osteoblast cells at 0.1 to 10 uM after 7 days; format: cell-based
Sequence of Alkaline phosphatase (Rattus norvegicus) (Q9JKS8 as listed by the source): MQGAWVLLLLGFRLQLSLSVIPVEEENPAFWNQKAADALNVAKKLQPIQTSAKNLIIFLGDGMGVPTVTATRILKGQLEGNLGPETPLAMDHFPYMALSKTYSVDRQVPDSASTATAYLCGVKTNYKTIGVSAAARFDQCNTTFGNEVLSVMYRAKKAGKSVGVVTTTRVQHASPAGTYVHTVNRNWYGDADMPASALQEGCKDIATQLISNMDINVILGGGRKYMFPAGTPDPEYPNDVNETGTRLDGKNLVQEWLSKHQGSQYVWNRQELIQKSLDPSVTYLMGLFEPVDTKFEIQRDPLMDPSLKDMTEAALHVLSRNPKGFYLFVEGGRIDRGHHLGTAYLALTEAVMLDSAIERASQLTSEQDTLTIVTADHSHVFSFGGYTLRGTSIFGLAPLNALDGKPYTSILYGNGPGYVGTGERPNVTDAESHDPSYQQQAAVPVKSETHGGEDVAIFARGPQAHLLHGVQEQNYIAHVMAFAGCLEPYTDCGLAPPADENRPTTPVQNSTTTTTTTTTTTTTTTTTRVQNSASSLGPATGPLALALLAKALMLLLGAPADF

Osteoblast [7] = test: Reversal of increase in ER.DNA complex in rat primary osteoblast cells transfected with dominant-negative mutant Src expression vector at 1 uM by RT-PCR; format: functional, cell-based
[8] = target: Proto-oncogene tyrosine-protein kinase Src (Mus musculus) (UniProt P05480); test: Reversal of increase in Src kinase phosphorylation in mouse MC3T3-E1 cells transfected with dominant-negative mutant Src expression vector at 1 uM; format: cell-based
Sequence of Proto-oncogene tyrosine-protein kinase Src (Mus musculus) (P05480 2-535 limits assumed): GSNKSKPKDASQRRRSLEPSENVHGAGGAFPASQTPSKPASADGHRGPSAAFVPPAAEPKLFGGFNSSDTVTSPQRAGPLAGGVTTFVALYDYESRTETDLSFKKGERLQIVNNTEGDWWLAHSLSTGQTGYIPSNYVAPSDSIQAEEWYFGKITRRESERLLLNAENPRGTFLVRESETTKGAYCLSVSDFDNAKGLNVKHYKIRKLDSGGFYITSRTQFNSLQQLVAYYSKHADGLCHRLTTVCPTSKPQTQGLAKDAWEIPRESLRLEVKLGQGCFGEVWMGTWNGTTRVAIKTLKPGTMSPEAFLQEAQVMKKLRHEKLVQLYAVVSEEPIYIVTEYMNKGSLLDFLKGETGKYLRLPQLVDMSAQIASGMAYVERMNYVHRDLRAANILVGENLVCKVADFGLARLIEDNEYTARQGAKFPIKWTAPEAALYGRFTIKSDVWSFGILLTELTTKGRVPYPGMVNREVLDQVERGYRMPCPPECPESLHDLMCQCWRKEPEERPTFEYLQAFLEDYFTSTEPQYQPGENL
Outline: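 Src phosphorylation, ERα nuclear translocation and BMP-2 protein analysed by Western blot with ECL detection. Three independent experiments.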

Osteoblast [9] = test: Effect on vascular cell adhesion molecule 1 gene expression in rat primary osteoblast cells assessed as expression ratio of treated to untreated control by microarray analysis; format: functional
Outline: (§4)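 GEArray Q series Mouse Osteogenesis cDNA array profiling osteogenic-differentiation genes in treated versus vehicle-treated primary osteoblasts.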

Osteoblast [10] = test: Effect on epidermal growth factor gene expression in rat primary osteoblast cells assessed as expression ratio of treated to untreated control by microarray analysis; format: functional
Osteoblast [11] = test: Increase in BMP2 mRNA levels in rat primary osteoblast cells at 1 uM by RT-PCR method; format: functional, cell-based
Outline: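 Cells treated with 1 μm for 48 h; BMP-2 mRNA measured by quantitative real-time RT-PCR (SYBR Green, 0.5 μm each primer, 4 mm MgCl2, fluorescence read at 82 °C) and normalized.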

Osteoblast [12] = test: Effect on bone morphogenetic protein 5 gene expression in rat primary osteoblast cells assessed as expression ratio of treated to untreated control by microarray analysis; format: functional
MDA-MB-231 [13] = test: Antitumor activity against human MDA-MB-231 cells xenografted in SCID mouse orthotropic model assessed as inhibition of 17beta estradiol-induced tumor weight at 10 mg/kg for 2 days; format: functional; set-up: scale not given: the % may be the effect or the level left
Outline: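 Tumor cells were inoculated orthotopically into the mammary fat pad of 6-week-old female SCID mice. […] Tumor volume was calculated as LW2/2. Tumor formation was scored as mice with tumors per total (20 per group), and tumor weight as mean ± S.D. Groups were compared by one-way ANOVA with LSD post-hoc comparisons.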

[14] = Reversal of induction of BMP2 expression in mouse MC3T3-E1 cells at 1 uM by Western blot in presence of ICI-182780; format: functional, cell-based
MDA-MB-231 [15] = test: Reversal of inhibition in anchorage-independent colony formation of human MDA-MB-231 cells transfected with FOXO3a-specific small interfering RNA by soft agar colony forming assay; format: functional, cell-based
MCF7 = test: Reduction in anchorage-independent colony formation of human MCF7 cells at 1 uM by soft agar colony forming assay; format: functional, cell-based
Outline: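 Seeded in 0.35% noble agar in DMEM/10% FBS over a 0.7% agar bed. Colonies of at least 50 μm counted after 3 weeks under a dissecting microscope, six replicates per treatment. Three separate experiments.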

Rattus norvegicus [16] = test: Increase in serum BMP2 levels in orally dosed ovariectomized Wistar rat after 10 weeks by ELISA relative to sham operated control; format: functional, organism-based
Outline: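 Ovariectomized rats given indicated doses or estrogen by oral feeding; serum BMP-2 by ELISA 10 weeks after surgery; compared with sham-operated group; n = 8/group, means ± S.D.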

Osteoblast [17] = test: Increase in osteopontin levels in rat primary osteoblast cells at 1 uM after 72 hrs by ELISA; format: functional, cell-based; outline: as §2
Osteoblast [18] = test: Effect on cathepsin K gene expression in rat primary osteoblast cells assessed as expression ratio of treated to untreated control by microarray analysis; format: functional
Osteoblast [19] = test: Effect on bone morphogenetic protein 8b gene expression in rat primary osteoblast cells assessed as expression ratio of treated to untreated control by microarray analysis; format: functional
Osteoblast [20] = test: Reversal of increase in ER.DNA complex in rat primary osteoblast cells at 1 uM by RT-PCR in presence of PP2; format: functional, cell-based
MDA-MB-231 [21] = test: Antiproliferative activity against human MDA-MB-231 cells at 1 uM by flow cytometry; format: functional, cell-based
Outline: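 Proliferation was measured by DNA flow cytometry. Incubations were run in triplicate across three separate experiments, and values are means ± S.D.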

[22] = Reversal of increase in BMP2 expression in mouse MC3T3-E1 cells expressing pBMP2/mSp1 mutant at 1 uM after 4 hrs by luciferase method; format: functional, cell-based
Osteoblast [23] = test: Effect on alkaline phosphatase 2 gene expression in rat primary osteoblast cells assessed as expression ratio of treated to untreated control by microarray analysis; format: functional
MG-63 [24] = test: Increase in osteopontin mRNA levels in human MG63 cells at 1 uM after 72 hrs by RT-PCR; format: functional, cell-based; outline: as §1
[25] = target: RAC-alpha serine/threonine-protein kinase (Homo sapiens) (UniProt P31749); test: Enhancement of Akt inactivation in human MDA-MB-231 cells transfected with dominant negative Akt mutant; format: cell-based
Sequence of RAC-alpha serine/threonine-protein kinase (Homo sapiens) (P31749 whole entry): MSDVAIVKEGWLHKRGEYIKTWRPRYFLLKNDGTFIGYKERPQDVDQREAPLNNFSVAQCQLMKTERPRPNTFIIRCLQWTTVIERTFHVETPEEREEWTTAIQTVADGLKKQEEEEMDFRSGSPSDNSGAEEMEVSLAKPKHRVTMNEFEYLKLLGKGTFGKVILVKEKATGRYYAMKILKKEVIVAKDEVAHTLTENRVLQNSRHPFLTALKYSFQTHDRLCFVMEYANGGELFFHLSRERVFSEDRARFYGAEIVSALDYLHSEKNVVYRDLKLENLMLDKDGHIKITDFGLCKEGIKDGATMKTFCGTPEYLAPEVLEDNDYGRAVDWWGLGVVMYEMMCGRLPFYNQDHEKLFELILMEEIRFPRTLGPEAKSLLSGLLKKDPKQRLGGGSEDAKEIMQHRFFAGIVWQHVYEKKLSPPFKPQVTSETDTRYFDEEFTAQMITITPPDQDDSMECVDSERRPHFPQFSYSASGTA
Outline: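 MDA-MB-231 cells transfected with vector, constitutively active Akt or dominant negative Akt, treated ± compound; analyzed by Western blotting and BMP-2 promoter luciferase activity.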

Osteoblast [26] = test: Effect on serine proteinase inhibitor clade H1 gene expression in rat primary osteoblast cells assessed as expression ratio of treated to untreated control by microarray analysis; format: functional; outline: as §3
Osteoblast [27] = test: Effect on twist gene homolog 1 gene expression in rat primary osteoblast cells assessed as expression ratio of treated to untreated control by microarray analysis; format: functional; outline: as §4
MG-63 [28] = test: Increase in osteocalcin mRNA levels in human MG63 cells at 1 uM after 72 hrs by RT-PCR; format: functional, cell-based; outline: as §1

Sequence of Forkhead box protein O3 (Homo sapiens) (O43524 whole entry): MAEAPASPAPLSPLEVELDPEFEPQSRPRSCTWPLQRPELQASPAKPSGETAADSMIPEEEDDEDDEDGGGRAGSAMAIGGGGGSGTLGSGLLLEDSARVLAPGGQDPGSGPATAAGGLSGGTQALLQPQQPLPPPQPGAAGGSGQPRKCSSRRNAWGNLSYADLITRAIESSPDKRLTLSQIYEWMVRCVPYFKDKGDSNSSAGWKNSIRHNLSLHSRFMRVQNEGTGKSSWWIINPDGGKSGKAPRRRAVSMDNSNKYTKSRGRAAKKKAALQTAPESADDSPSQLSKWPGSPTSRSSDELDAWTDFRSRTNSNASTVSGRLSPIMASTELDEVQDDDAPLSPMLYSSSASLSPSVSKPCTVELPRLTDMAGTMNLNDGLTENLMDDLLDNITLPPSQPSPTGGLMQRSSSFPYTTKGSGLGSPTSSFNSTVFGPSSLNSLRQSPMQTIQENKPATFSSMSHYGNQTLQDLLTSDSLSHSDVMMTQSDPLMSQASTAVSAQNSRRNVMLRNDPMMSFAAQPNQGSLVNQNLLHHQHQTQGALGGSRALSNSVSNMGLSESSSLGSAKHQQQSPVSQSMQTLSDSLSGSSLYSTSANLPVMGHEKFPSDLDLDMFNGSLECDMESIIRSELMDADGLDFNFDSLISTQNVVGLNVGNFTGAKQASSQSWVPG

Activity [1]: Active | Activity [6]: Active | Activity [8]: Active | Activity [25]: Active
SMILES: Oc1ccc(/C=C/c2cc(O)cc(O)c2)cc1 [RESVERATROL]
Activity (Osteoblast [2]): Active | Activity (Rattus norvegicus [3]): Dose-dependent effect | Activity (MG-63 [4]): Active | Ratio (Osteoblast [5]): 2.79 | Activity (Osteoblast [7]): Active | Ratio (Osteoblast [9]): 0.46 | Ratio (Osteoblast [10]): 0.55 | Activity (Osteoblast [11]): Active | Ratio (Osteoblast [12]): 0.97 | Activity (MDA-MB-231 [13]): 43.6% | Activity [14]: Active | Activity (MDA-MB-231 [15]): Active | Activity (MCF7): Active | Activity (Rattus norvegicus [16]): Active | Activity (Osteoblast [17]): Active | Ratio (Osteoblast [18]): 5.6 | Ratio (Osteoblast [19]): 1.82 | Activity (Osteoblast [20]): Active | Activity (MDA-MB-231 [21]): Active | Activity [22]: inactive | Ratio (Osteoblast [23]): 8.63 | Activity (MG-63 [24]): Active | Ratio (Osteoblast [26]): 2.82 | Ratio (Osteoblast [27]): 3.77 | Activity (MG-63 [28]): Active
